A short description of the data set: Toxicity liver stage against HepG2, at 10uM. It counts as cell-based. The conditions noted are these: human, HepG2-A16-CD81EGFP cells; read-out: INHIBITION
Also noted: test concentration 10 uM, cell line HepG2-A16-CD81EGFP. The procedure, abridged:
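Uninfected HepG2-A16-CD81EGFP cells, 3 × 10^3 per well, 1536-well, plated on prespotted compound at 10 μM final, parasite-free screening media added to match infected plates; puromycin 10 μM positive, DMSO 0.5% negative; run in parallel with 48 h PbLuc assay at 37 °C, 5% CO2; viability by CellTiter-Glo luminescence, normalized to controls.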

On to `CN1CCN(C(=O)N2C[C@@H]3CC[C@H]2CN(Cc2ccccc2)C3)CC1`, for which the cytotoxicity at 10 µM was -7.71%.
Next, `CN(C)C(=O)CNC(=O)c1ccc(Cl)cc1F`: -7.04%; `C[C@@H]1CN(C2(C(=O)N3CCCCCC3)Cc3ccccc3C2)C[C@H](C)O1`: -2.04%; `CCN1CC(C(=O)NCc2cccnc2-n2cccn2)CC1=O` (configuration not stated): 0.796%.
Next, `Cn1cc(CN2CCC3(CC2)CN(c2cccnc2)C(=O)CO3)cn1`: -103%; `CO[C@H]1CN(C)S(=O)(=O)[C@@]12CCN(Cc1ccccc1)C2`: 1.79%; `CCOC(=O)c1nnc2ccccc2c1N1CCOC(C)(C)C1`: 13.8%.
Next, `Cc1ccc(N2CCC(C(=O)NC3CCc4nccn4C3)CC2)nc1` (configuration not stated): -7.39%; `C=c1cc(C)oc1=C1NC(c2c(C)ncc3c2CCNC3)=NO1`: -0.132%; `CC(C)OC(=O)N1CCC(Nc2ncc(Br)cn2)CC1`: -0.951%.
As for `Cc1n[nH]c(C2CN(C(=O)c3cc(C)sc3C)CCO2)n1` (configuration not stated), the cytotoxicity at 10 µM amounted to 3.35%.
Next, `Cc1ccc(N2CCCC(NCc3ccc(C)s3)C2)nn1` (configuration not stated): -2.51%; `CCOc1ccc(C(=O)NCc2ccnc(N3CCN(C)CC3)c2)cn1`: 0.935%; `CC(C)c1n[nH]c(C2CN(C(=O)Cn3ccccc3=O)CCO2)n1` (configuration not stated): -0.924%.
Next, `CCc1ccc(NC(=O)C2OC(c3cccs3)=NN2C(C)=O)cc1` (configuration not stated): 4.64%; `O=C(O)CCn1ccc2cc(Br)ccc21`: 10.7%.
Next, `COCCC(=O)N1CCCC1c1nccnc1Nc1ncccn1` (configuration not stated): -14.8%; `CNC(=O)[C@@]12CCC3(CCN(C(=O)COC)CC3)[C@@H]1CN(S(C)(=O)=O)C2`: 4.53%.
For `OCCCN1CCc2onc(C(c3ccccc3)c3ccccc3)c2C1`, the cytotoxicity at 10 µM is -5.51%.
`Cn1ccnc1CN1CCC2(CC1)COCCN(S(C)(=O)=O)C2`: the cytotoxicity at 10 µM worked out at 3.39%.
Next, `CNC(=O)c1ccc2c(c1)C1(CCN(C(C)C)CC1)C(=O)N2`: 12.6%; `O=C(C1CC1)N1CCC2(CC1)CNCc1ccccc12`: 1.79%; `Clc1ccc(C2(NCc3noc(C4CC4)n3)CCC2)cc1`: 5.04%.
In the case of `c1coc(-c2nnc([C@H]3CCN(Cc4ccc5c(c4)OCO5)C3)o2)c1`, the cytotoxicity at 10 µM was -0.0837%.
Next, `CCc1[nH]nc(NC(=O)c2cc[nH]n2)c1C`: -3.98%.
Next, `Cc1nc(N2CCN(C(=O)C3CCCC3)CC2)c2c(n1)c(C)nn2C`: 6.97%; `CCCc1nc(CN2CCCC2Cn2cncn2)cs1` (configuration not stated): -9.39%; `N#CCCN(Cc1ccccn1)C(=O)Nc1cccnc1`: 0.525%.
Next, `CC(C)c1cccc(-n2cc(O)c(C(=O)O)n2)c1`: -4.49%; `COCCCN1CCCC(c2nccn2CC2CCC2)C1` (configuration not stated): -3.94%; `Cc1ccccc1-n1cc(CN(C)C[C@@H]2CCCN3CCCC[C@H]23)cn1`: -3.09%.
For the compound `CCN(CC)C(C)CNC(=O)c1cccnc1Oc1cccnc1` (configuration not stated), the cytotoxicity at 10 µM is -2.09%.
Next, `Cn1cnnc1-c1cncc(NCc2cccc3c2OC(C)(C)C3)c1`: 7.84%; `CS(=O)(=O)N1Cc2nc(C(=O)NCc3ccccc3)oc2C1`: -3.46%; `Cc1noc(-c2ccc(N3CCC[C@H]3CO)nc2)n1`: 1.48%.
Consider `O=C(O)CC1COCCN1C(=O)C1(c2ccc(Cl)cc2)CCC1` (configuration not stated), for which the cytotoxicity at 10 µM is -17.8%.
Next, `CN(C)C(=O)CN1CCc2ncnc(C3CC3)c2CC1`: -94.1%; `CN1CC2(CCCN(c3cnccn3)C2)OC1=O` (configuration not stated): -43.2%.
Next, `CCS(=O)(=O)N1C[C@@H](c2nnc(C)o2)C[C@H]2OCC[C@H]21`: 1.36%.
Next, `CCn1c(C)nnc1CN(C)C1CCN(CCc2cccs2)C1` (configuration not stated): -7.12%.
On to `CS(=O)(=O)CCOc1nc(-c2ccccc2Cl)no1`, for which the cytotoxicity at 10 µM is -11.2%.
Next, `COCCN1CCN(c2ccc(C)nn2)Cc2ccc(C)nc21`: -104%.
Next, `CCCN1CCC(N2CCN(c3cccc(C)n3)CC2)CC1`: -10.8%; `CCCNC(=O)CCNC1CSCCc2ccccc21` (configuration not stated): -0.421%.
As for `COc1ccc(S(N)(=O)=O)cc1C(=O)N(C)Cc1cc(C)on1`, the cytotoxicity at 10 µM was -4.3%.
On to `Cc1ccccc1SCC(=O)NC1CCC(O)CC1` (configuration not stated), for which the cytotoxicity at 10 µM was found to be 9.58%.
Next, `O=S(=O)(c1cnccc1N1CCN(CCO)CC1)N1CCOCC1`: -8.49%; `COc1cc(N2CCC(c3nccn3Cc3cccnc3)CC2)ncn1`: -4.4%; `CC(C)c1nnc(CN2C(=O)OC[C@@H]2C(C)C)o1`: 14.3%.
As to `CC(C)(C)OC(=O)CNC(=O)CCc1nnc(-c2ccsc2)o1`, the cytotoxicity at 10 µM was -10.2%.
Next, `CCC(=O)N1CCC(c2cncc(Oc3cccnc3)n2)CC1`: -4.69%.
In the case of `Cc1cc(CNC2CCCN(Cc3noc(C4CC4)n3)C2)on1` (configuration not stated), the cytotoxicity at 10 µM was -17.7%.
Next, `CNC(=O)[C@@H]1COC[C@H]2CN(C(=O)c3ccc(C)c(F)c3)C[C@H]21`: 0.165%; `Cc1ccc2c(n1)N(Cc1ccncc1)CCN(S(C)(=O)=O)C2`: -77.2%.
Next, `CCc1c(O)nc2nc(N3CCCC3)nn2c1C`: 10%.
Next, `CCN(CC)CCNc1ncc(-c2cc(C)no2)c(-c2ccoc2C)n1`: -4.94%; `Cc1cccc(C(=O)N2CCc3c(CN(C)C)nn(C)c3C2)n1`: 3.61%; `O=C(NCc1n[nH]c2c1CCCCC2)c1cnn2c1CCCC2`: 13.6%.
In the case of `Cc1cc(NC(=O)CN2CCCC(Cn3nc(C)nc3C)C2)n(C)n1` (configuration not stated), the cytotoxicity at 10 µM was -9.54%.
For the compound `COC(=O)COc1ccc(-c2noc(C3CCCO3)n2)cc1` (configuration not stated), the cytotoxicity at 10 µM is 1.07%.
Consider `O=C(c1ccsc1)N1CCN2C[C@H](OCc3ccccn3)C[C@H]2C1`, for which the cytotoxicity at 10 µM is -71.8%.
Next, `Cc1cccc(N2CCC3(CCCN3Cc3cnn(C)c3C)CC2)n1`: -2.35%; `O=C(c1ccccn1)N1CCN(c2ccc(-n3cccc3)nn2)CC1`: -13.7%.
Next, `CC(C)C1SCC(=O)Nc2c1cnn2-c1ccc(F)cc1` (configuration not stated): 1.23%; `CC(C)C(Sc1nnnn1-c1ccccc1)C(=O)NCc1cccnc1` (configuration not stated): -3.02%; `COc1ccccc1C(C)(C)NCc1ccc(C)o1`: -0.121%.
Next, `CCOCCN1CCN(CC(O)c2cc(Cl)ccc2Cl)CC1` (configuration not stated): 0.858%; `O=C(CCc1ccccc1)NCC1CCN(Cc2cccs2)CC1`: -2.68%.
For the compound `Cc1cccc(NC(=O)N2Cc3c(CN(C)C)nn(C)c3C2)c1`, the cytotoxicity at 10 µM worked out at 7.77%.
Next, `COc1cc(Cl)cc(CN2CCCC(N3CCCC3)C2)c1OC` (configuration not stated): -3.88%.
Next, `CCCS(=O)(=O)N1CCC2(CC(=O)N(c3cnn(C)c3)C2)C1` (configuration not stated): 4.59%; `CNS(=O)(=O)c1ccc(CNC(=O)c2cccc(C)n2)cc1`: 7.17%.
In the case of `O=C1[C@H]2CN(C3CCOCC3)C[C@H]2CN1Cc1ccncc1`, the cytotoxicity at 10 µM was -124%.
Next, `O=C(CCn1cccn1)NCCOc1cccc(Cl)c1`: -2.48%.
Take `CC(Nc1c(F)cc(C#N)cc1F)c1cccc(S(N)(=O)=O)c1` (configuration not stated): the cytotoxicity at 10 µM was -4.34%.
On to `Cc1ccc(C(=O)CCC(=O)N2CCC(c3nncn3C)CC2)cc1`, for which the cytotoxicity at 10 µM was -9.86%.
Next, `Cn1ccnc1CN1CCCN(C(=O)c2ccc3c(c2)OCO3)CC1`: -6.61%; `c1ccc(Cc2noc(CN3CCOC(Cn4cccn4)C3)n2)cc1` (configuration not stated): -6.67%; `Cc1cnn(C2CN(Cc3noc(-c4ccccc4)n3)C2)c1`: -1.52%.
Next, `Cc1ccc(C2CCCCCN2C(=O)Nc2cn[nH]c2)o1` (configuration not stated): 5.16%.
Next, `CC(=O)NC(CC(=O)Nc1ccc(C)cn1)c1ccccc1` (configuration not stated): -12.5%; `CCC1COCCN1C(=O)CNC(=O)c1ccsc1` (configuration not stated): 4.53%; `CCn1ccnc1CN1CCN(CCC(=O)NC(C)(C)C)CC1C` (configuration not stated): -15.8%.
Consider `Cc1nn(C)c(C)c1C1CCCN1Cc1nc(-c2ccco2)no1` (configuration not stated), for which the cytotoxicity at 10 µM was -3.17%.
In the case of `Cn1cc(C(=O)Nc2ccc(CC(=O)NC3CC3)cc2)nn1`, the cytotoxicity at 10 µM is -7.42%.
Next, `CC(Oc1ccc(F)cc1)C(=O)N(CC(N)=O)C1CCCC1` (configuration not stated): 0.217%; `CC(C)=CCC/C(C)=C/CN1CCN(C)C2(CCNC(=O)CC2)C1` (configuration not stated): -54.1%.
Turning to `Cc1ccc(-c2noc(CC[C@@H]3CCCN4CCCC[C@H]34)n2)nn1`, the cytotoxicity at 10 µM is -4.56%.
Next, `CC(=O)N1CCC(NCc2cccnc2N(C)Cc2ccccc2)CC1`: -14.1%.
Next, `CCc1nc(C)c(C(=O)N(C)Cc2cnn(-c3cccc(OC)c3)c2)s1`: 11.7%; `CCOC(=O)c1cc2c(=O)[nH]c(=O)n(CCc3ccccc3)c2nc1C`: -6.28%.
Next, `COCCC1(CO)CCCN(C(=O)c2cccnc2O)C1` (configuration not stated): -50.7%; `CC(C)(NS(C)(=O)=O)c1nc(-c2ccc(F)cc2Cl)no1`: 4.98%; `Cc1ccc2nc(C3CCCN3Cc3cccc(CCN)c3)[nH]c2c1` (configuration not stated): -7.01%.
In the case of `O=C(c1cc(C2CC2)nc2onc(-c3ccccc3)c12)N1CC[C@H](O)C1`, the cytotoxicity at 10 µM was -40.4%.
Next, `CCS(=O)(=O)N1CCC(Nc2c(F)cc(C#N)cc2F)CC1`: 8.13%; `CCc1nn(C)c(Cl)c1CN1CCN(c2ccc(C(N)=O)cn2)CC1`: 9.83%.

For the origin of these results see ChEMBL document CHEMBL4513216, “Probing the Open Global Health Chemical Diversity Library for Multistage-Active Starting Points for Next-Generation Antimalarials” (ACS Infect Dis, 2020).
